Screens from PubChem BioAssay.
M4 antag = CHRM4 antagonism in calcium assay | P08173 | CHO-hM4 cells, ACh EC80, Fluo-8 calcium fluorescence | inhibition, % at 3 µM | 360,000 tested, 0.73% active | AID 624125;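 active = inhibition above its plate's cutoff, the mean inhibition of sample wells plus 3 SD, cut at about 27% in these data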;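 also: 0% = acetylcholine EC80 with DMSO and 100% = DMSO without agonist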
Target sequence (P08173 whole entry, looked up): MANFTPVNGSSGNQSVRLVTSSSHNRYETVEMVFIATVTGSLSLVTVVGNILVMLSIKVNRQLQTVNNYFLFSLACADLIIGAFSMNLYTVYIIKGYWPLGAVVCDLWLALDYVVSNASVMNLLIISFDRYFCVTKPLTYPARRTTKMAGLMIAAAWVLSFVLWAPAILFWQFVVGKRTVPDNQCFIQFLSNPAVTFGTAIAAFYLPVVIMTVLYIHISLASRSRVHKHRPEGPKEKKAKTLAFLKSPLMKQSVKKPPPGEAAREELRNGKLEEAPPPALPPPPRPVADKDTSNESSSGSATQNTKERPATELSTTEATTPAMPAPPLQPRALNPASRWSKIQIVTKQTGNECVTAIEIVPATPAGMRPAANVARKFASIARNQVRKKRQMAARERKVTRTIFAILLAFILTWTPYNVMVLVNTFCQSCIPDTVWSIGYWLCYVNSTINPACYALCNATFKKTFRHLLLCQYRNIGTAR
M4 PAM = positive allosteric modulators of human muscarinic M4 receptor; activation, % at 3 µM; P08173; 360,000 tested, 0.4% active; AID 624126; CHO-K1 hM4/Gqi5, Fluo-8 calcium fluorescence, ACh EC20; 0% = ACh EC20, 100% = maximal ACh;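 active = activation above its plate's cutoff, the mean activation of sample wells plus 3 SD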
CHRM5 agonist = agonists of human muscarinic M5 receptor (CHRM5); P08912; CHO-K1 hM5 cells, Fluo-8 calcium fluorescence; 0% DMSO wells, 100% maximal acetylcholine response; activation, % at 3 µM; 360,000 tested, 0.19% active;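 active = activation above the run's mean over test compounds plus 3 SD, cut at about 23% in these data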;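 also: signal is peak over basal fluorescence ratio across the kinetic read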
CHRM4 agonist = CHRM4 agonism in calcium assay | CHO-K1 hM4/Gqi5, Fluo-8 calcium fluorescence; vehicle 0%, full acetylcholine response 100% | 360,000 tested, 0.14% active | activation, % at 3 µM | AID 624127;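 active = activation above the run mean over all test wells plus 3 SD, cut at about 32% in these data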;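 also: peak over basal fluorescence ratio per well then scaled between controls; 0% = DMSO wells and 100% = acetylcholine at EC100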
CHRM5 antagonist = CHRM5 antagonism in calcium assay. CHO-hM5 cells, Fluo-8 calcium fluorescence, ACh EC80. inhibition, % at 3 µM. P08912. 360,000 tested, 0.59% active;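 active = inhibition above a per-plate cutoff, the mean of that plate's test compounds plus 3 SD, cut at about 27% in these data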;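 also: 0% = acetylcholine EC80 with DMSO and 100% = DMSO without agonist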
CHRM5 PAM = CHRM5 positive allosteric modulation; activation, % at 3 µM; AID 624038; 360,000 tested, 0.3% active; CHO-K1 hM5, Fluo-8 calcium, ACh EC20 PAM; 0% = ACh EC20, 100% = ACh EC100;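 active = activation above the run cutoff, the mean activation of all test compounds plus 3 SD, cut at about 18% in these data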
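system = human M5 receptor in CHO-K1 cells | compound = one concentration, 3 µM final (nominal) | schedule = Post-acetylcholine fluorescence recording 140 s | signal = Fluo-8 calcium dye fluorescence, kinetic read | benchmarks = low control EC20 acetylcholine (0%), high control EC100 acetylcholine (100%) | repeats = singlicate, one well per test compound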
The depositor's hits bear a star; · = no result given. In the library only some 1.8% were active in any assay of this set; here they are far more common.

SMILES	M4 antag	M4 PAM	CHRM5 agonist	CHRM4 agonist	CHRM5 antagonist	CHRM5 PAM
Cc1ccc2c(c1N)C(=O)c1ccccc1C2=O	14	-2	5	14	28*	-12
O=C1/C(=C\c2cccnc2)N2CCC1CC2	-2	-6	-4	1	11	0
CCOC(=O)C1(CCOc2ccccc2)CCN(C2Cc3ccccc3C2)CC1	3	-17	-7	3	32*	-18
COc1ccc(CCNC2CCCCC2)cc1OC	-10	13	-5	2	-6	5
O=c1[nH]c2ccccc2n1C1CCN(Cc2ccc(-c3nc4ccccc4nc3-c3ccccc3)cc2)CC1	6	3	32*	14	26	-22
O=C1NC(=O)C2(CCCC2)C(=O)N1	3	5	1	1	10	3
O=C(Nc1cccc(Cl)c1)OC1CN2CCC1CC2 (centres undefined)	8	-36	9	15	29*	-27
CC(=O)OC1(c2ccccc2)CCN(C)CC1(C)C (centres undefined)	-6	3	-4	0	-5	12
CC(=O)OC(C)(C)/C=C/C(=O)[C@](C)(O)C1[C@H](O)C[C@@]2(C)C3CC=C4C(C[C@H](O)C(=O)C4(C)C)[C@]3(C)C(=O)C[C@]12C (some centres undefined)	-14	24*	3	1	-3	14
COC(=O)C1=C(c2ccc(C(C)=O)cc2)C[C@@H]2CC[C@H]1N2C(=O)NCc1ccc(C(F)(F)F)cc1	2	-6	38*	36*	13	-19
C#CC[N+]1(C)[C@@H]2CC[C@H]1CC(OC(=O)C(CO)c1ccccc1)C2 (some centres undefined)	99*	-19	-9	1	98*	-21
O=C1CC(c2cccnc2)=NN1c1ccc(Cl)cc1Cl	-4	0	4	3	5	-6
CCOC(=O)c1c(NS(=O)(=O)c2ccccc2)n(CCCOC)c2nc3ccccc3nc12	0	23*	7	3	22	13
CN1CCC(OC(=O)C2c3ccccc3Oc3ccccc32)CC1	99*	-20	-12	3	99*	-42
CC12C=CC(=O)CC1CCC1C2CCC2(C)C(O)C(O)CC12 (centres undefined)	19	-8	5	19	35*	-24
O=c1c2ccccc2nc(Cc2cccc([N+](=O)[O-])c2)n1-c1ccc(O)cc1	4	2	3	7	0	7
COc1cc2c(cc1OC)C13CCN4C=C5CCOC6CC(=O)N2C1C6C5CC43 (centres undefined)	-11	3	3	0	-2	-4
Cc1cc(-c2ccccc2)cc(-c2ccccc2)[n+]1CCc1ccccc1	38*	-7	-9	2	18	-28
CC(=O)Nc1cccc([As](=O)(c2cccc(NC(C)=O)c2)c2cccc(NC(C)=O)c2)c1	4	-5	2	1	9	1
COC(=O)C1=C(c2ccc(S(C)(=O)=O)cc2)C[C@@H]2CC[C@H]1N2C(=O)N1CCCCC1	-1	2	2	3	16	-1
Cn1nnc(CC[N+](C)(C)C)n1	1	-2	76*	3	65*	-28
CC(Cc1ccccc1Sc1ccccc1O)N(C)C (centres undefined)	82*	-25	-3	9	99*	-22
CC(=O)c1cn(Cc2ccccc2C#N)c2ccccc12	29*	-22	8	22	37*	-31
C[C@@H]1O[C@@H](O[C@H]2C[C@@H](O)[C@]3(CO)[C@H]4[C@H](O)C[C@]5(C)[C@@H](C6COC(=O)C6)CC[C@]5(O)[C@@H]4CC[C@]3(O)C2)[C@H](O)[C@H](O)[C@H]1O (some centres undefined)	34*	-15	0	1	-5	-7
CC1CN=C(NCc2ccc(F)cc2)S1 (centres undefined)	0	1	-10	1	-2	2
SMILES	M4 antag	M4 PAM	CHRM5 agonist	CHRM4 agonist	CHRM5 antagonist	CHRM5 PAM
Cc1ccc(-c2nc3ccccc3c(=O)n2-c2cccc(O)c2)cc1	-4	2	-3	3	1	-4
CCOC(=O)/C(CCCN(CC)CC)=N\O	34*	-19	-11	0	35*	-16
COC1C(C)OC(OC2CC(C)(O)Cc3cc4c(c(O)c32)C(=O)c2c(O)cc3c(c2C4=O)OC2OC3(C)C(O)C(N(C)C)C2O)C(OC)C1(C)OC (centres undefined)	-8	7	30*	14	15	-19
CCOC(=O)[C@]12Cc3cc4ccccc4cc3[C@H]1N(Cc1ccccc1)C(=O)c1cc(OC)ccc12	8	-2	2	0	2	3
C[N+]1(C)C2CCC1CC(OC(=O)c1c[nH]c3ccccc13)C2 (centres undefined)	-5	0	-1	0	0	-7
CC(C)(C)P(=O)(N1CCOCC1)N1CCOCC1	0	1	2	3	8	-3
Cc1ccc2c(c1)C1CN(C)CCC1N2C(=O)CCCN1C(=O)c2cccc3cccc(c23)C1=O (centres undefined)	0	1	-11	1	9	5
C#CCN(C)[C@H](C)Cc1ccccc1	-7	-4	0	0	-1	-4
CN(C)C(CNC(=O)Cc1c(Cl)cccc1Cl)c1ccccc1 (centres undefined)	17	-20	-12	1	41*	-16
CC1OC(OC2CC(O)C3(CO)C4C(O)CC5(C)C(C6=CC(=O)OC6)CCC5(O)C4CCC3(O)C2)C(O)C(O)C1O (centres undefined)	-7	9	3	0	-2	1
O=C(Cc1ccccc1)N1CCN(Cc2cccc(Cl)c2)CC1	5	4	1	0	4	0
Cc1cc(C=O)c(C)n1CC1CCCO1 (centres undefined)	-9	4	-7	1	-11	18*
COc1ccc(OC)c([C@@H](O)[C@H](C)NC(C)(C)C)c1	51*	-15	-1	0	24	-19
Cc1ncc(CN2CCCC(C(=O)c3ccc(C(C)(C)C)cc3)C2)s1 (centres undefined)	23	-22	-5	10	29*	-19
COc1ccc(CNC(=O)CCC(=O)N2C[C@H]3C[C@H](C2)c2cccc(=O)n2C3)cc1OC	1	3	0	0	8	1
COC(=O)C1=CO[C@@H](C)[C@@H]2CN(CCc3c[nH]c4ccccc34)CC[C@H]12	25	-14	-5	1	49*	-24
